26 molecules from ChEMBL document CHEMBL3227919, “Development of ethyl 3,4-dihydro-4-oxopyrimido[4,5-b]quinoline-2-carboxylate, a new prototype with oral antiallergy activity” (1979) can be followed below.

Active and inactive are the calls of the source. The calls are words filed in the database; no cut-off is given here.

Assay [1] has as its system Rattus norvegicus. In words: Antiallergic activity in po dosed rat assessed as inhibition of antigen-induced passive cutaneous anaphylaxis. The class given is functional.
Assay [2] relates to Rattus norvegicus. Put plainly: Antiallergic activity in po dosed rat assessed as inhibition of antigen-induced passive cutaneous anaphylaxis relative to DSCG. Type of assay: functional.
In assay [3] the test system is Rattus norvegicus. In words: Antiallergic activity in po dosed rat assessed as inhibition of passive cutaneous anaphylaxis. Type of assay: functional.
Assay [4] concerns Rattus norvegicus. In words: Antiallergic activity in Wistar Charles River rat assessed as inhibition of histamine-induced passive cutaneous anaphylaxis at 3 mg/kg, iv relative to control. The class given is functional.
Assay [5] relates to Rattus norvegicus. In words: Antiallergic activity in Wistar Charles River rat assessed as inhibition of histamine-induced passive cutaneous anaphylaxis at 10 mg/kg, iv relative to control. The class given is functional.
The test system of assay [6] is Rattus norvegicus. Put plainly: Antiallergic activity in Wistar Charles River rat assessed as inhibition of histamine-induced passive cutaneous anaphylaxis at 1 mg/kg, iv relative to control. Type of assay: functional.
In assay [7] the test system is Rattus norvegicus. Put plainly: Antiallergic activity in Wistar Charles River rat assessed as inhibition of histamine-induced passive cutaneous anaphylaxis at 100 mg/kg, po relative to control. Type of assay: functional.
In assay [8] the test system is Rattus norvegicus. In words: Antiallergic activity in Wistar Charles River rat assessed as inhibition of histamine-induced passive cutaneous anaphylaxis at 10 mg/kg, po relative to control. Type of assay: functional.
In assay [9] the test system is Rattus norvegicus. In words: Antiallergic activity in Wistar Charles River rat assessed as inhibition of histamine-induced passive cutaneous anaphylaxis at 30 mg/kg, po relative to control. The class given is functional.
The subject of assay [10] is Homo sapiens. In words: Antiallergic activity in po dosed human assessed as concentration required to inhibit antigen-induced clinical asthma. The class given is functional.
Assay [11] has as its system Rattus norvegicus. In words: Antiallergic activity in Wistar Charles River rat assessed as inhibition of histamine-induced passive cutaneous anaphylaxis at 30 mg/kg, iv relative to control. Type of assay: functional.
The test system of assay [12] is Rattus norvegicus. Put plainly: Antiallergic activity in Wistar Charles River rat assessed as inhibition of histamine-induced passive cutaneous anaphylaxis at 30 mg/kg, ip relative to control. Type of assay: functional. As to conditions: route intraperitoneal.
Assay [13] concerns Rattus norvegicus. Put plainly: Antiallergic activity in Wistar Charles River rat assessed as inhibition of histamine-induced passive cutaneous anaphylaxis at 50 mg/kg, ip relative to control. Type of assay: functional. Conditions: route intraperitoneal.
The subject of assay [14] is Rattus norvegicus. Put plainly: Antiallergic activity in po dosed Wistar Charles River rat assessed as inhibition of histamine-induced passive cutaneous anaphylaxis. Type of assay: functional.
For assay [15], the system named is Rattus norvegicus. Put plainly: Antiallergic activity in Wistar Charles River rat assessed as inhibition of histamine-induced passive cutaneous anaphylaxis at 0.1 mg/kg, iv relative to control. The class given is functional.
Assay [16] relates to Rattus norvegicus. In words: Antiallergic activity in Wistar Charles River rat assessed as inhibition of histamine-induced passive cutaneous anaphylaxis at 1 mg/kg, po relative to control. Type of assay: functional.
In assay [17] the test system is Rattus norvegicus. In words: Antiallergic activity in Wistar Charles River rat assessed as inhibition of histamine-induced passive cutaneous anaphylaxis at 3 mg/kg, po relative to control. The class given is functional.
In assay [18] the test system is Rattus norvegicus. In words: Inhibition of carrageenan-induced foot edema in rat at 10 mg/kg, po. Type of assay: functional, organism-based. Details: dose 10 mg/kg. On the technique in general: The carrageenan paw model is a standard test of acute inflammation.
In a further assay the test system is Cavia porcellus. Put plainly: Inhibition of histamine-induced bronchoconstriction in guinea pig up to 100 mg/kg, po. The class given is functional, organism-based. Details: dose 100 mg/kg.
The subject of assay [19] is Rattus norvegicus. In words: Antiallergic activity in po dosed Wistar rat assessed as inhibition of ovalbumin-induced passive cutaneous anaphylaxis. The class given is functional. Summed up:
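Male Charles River Wistar rats, 170-210 g. Reaginic egg-albumin antiserum was raised with Bordetella pertussis or Al(OH)3, then diluted to give a 15-mm wheal and injected intradermally (0.1 mL) into shaved back skin. After 48 h, drug or saline was given, then 2.5 mg Evans blue plus 5 mg egg albumin in saline. Each site was scored as diameter (mm) × dye-intensity grade (0.5-4), summed per group of 5 or 7 rats and compared with saline controls.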

In assay [20] the test system is Rattus norvegicus. Put plainly: Antiallergic activity in po dosed Wistar rat assessed as inhibition of ovalbumin-induced passive cutaneous anaphylaxis relative to DSCG. The class given is functional.
The test system of assay [21] is Homo sapiens. In words: Antiallergic activity in po dosed human assessed as oral active dose. Type of assay: functional.

What is called ED50 is the midpoint of the dose-response relation. `O=C(O)c1cc(=O)c2cc3c(=O)cc(C(=O)O)[nH]c3c(Cl)c2[nH]1`: in the assay with Rattus norvegicus [1], the 50% effective dose (ED50) is less than 25.5 mg/kg. Besides, in the assay with Rattus norvegicus [2], the “fold change (FC)” value is reported as 50.

With `CCOC(=O)CCc1n[nH]c2ccc(CC)cc2c1=O`, the ED50 in the assay on Rattus norvegicus [3] stood at 4 mg/kg.

Broadly, the inhibition in vivo is the relative decrease from the control value, in per cent. Regarding `O=c1[nH]cnc2cc3ccccc3cc12`, the inhibition in vivo at 3 mg/kg in the assay with Rattus norvegicus [4] is 31%.

Consider `CCOC(=O)c1nc2cc(OC(=O)c3ccccc3)c(OC)cc2c(=O)[nH]1`, for which the inhibition in vivo at 10 mg/kg with Rattus norvegicus [5] worked out at 14%.

With `CCOC(=O)c1nc2c(C(F)(F)F)cc(Cl)cc2c(=O)[nH]1`, in the assay with Rattus norvegicus [5], the inhibition in vivo at 10 mg/kg is 0%.

Turning to `CCc1ccc2occ(-c3nnn[nH]3)c(=O)c2c1`, the ED50 in the assay on Rattus norvegicus [1] stood at 7 mg/kg. Also, in the assay with Rattus norvegicus [2], the “fold change (FC)” value came out at 4.

As for `CCOC(=O)c1nc2ncccc2c(=O)[nH]1`, the inhibition in vivo at 1 mg/kg in the assay with Rattus norvegicus [6] worked out at 6%. Also, the inhibition in vivo at 3 mg/kg in the assay on Rattus norvegicus [4] was 66%. Also, the inhibition in vivo at 10 mg/kg with Rattus norvegicus [5] came to 96%. The result in the assay with Rattus norvegicus [7] was inactive.

Consider `COc1cccc2c(=O)c(CO)coc12`, for which, in the assay with Rattus norvegicus [3], the ED50 was found to be 2 mg/kg.

Take `O=C(O)c1nc2nc3ccccc3cc2c(=O)[nH]1`: the inhibition in vivo at 1 mg/kg in the assay with Rattus norvegicus [6] came to 92%. Further, the inhibition in vivo at 100 mg/kg in the assay on Rattus norvegicus [7] was found to be 96%. In the assay with Rattus norvegicus [8], the inhibition in vivo at 10 mg/kg was found to be 0%. For the same molecule, in the assay on Rattus norvegicus [9], the inhibition in vivo at 30 mg/kg came out at 57%.

Consider `O=C(O)CCc1nc2cc3ccccc3cc2c(=O)[nH]1`, for which the inhibition in vivo at 10 mg/kg with Rattus norvegicus [5] came out at 7%.

Turning to `CCCc1c2c(c(O)c3c(=O)cc(C(=O)O)oc13)CCCC2` [PROXICROMIL], in the assay with Rattus norvegicus [1], the ED50 was 15.5 mg/kg. Further, the “fold change (FC)” value in the assay with Rattus norvegicus [2] was 0.19. For the same molecule, the Activity with Homo sapiens [10] worked out at 4.6 mg.

Take `COc1cc2nc(C(=O)O)[nH]c(=O)c2cc1OC`: the inhibition in vivo at 30 mg/kg in the assay on Rattus norvegicus [11] amounted to 69%. Besides, the outcome in the assay on Rattus norvegicus [7] was inactive.

With `O=C(O)c1nc2cc3ccccc3cc2c(=O)[nH]1`, the inhibition in vivo at 1 mg/kg with Rattus norvegicus [6] came out at 14%. Moreover, the inhibition in vivo at 3 mg/kg with Rattus norvegicus [4] is 36%. Besides, in the assay with Rattus norvegicus [5], the inhibition in vivo at 10 mg/kg was 100%. In addition, the inhibition in vivo at 100 mg/kg with Rattus norvegicus [7] is 0%.

As for `CCCOc1ccccc1-c1nc2[nH]nnc2c(=O)[nH]1` [ZAPRINAST], the ED50 in the assay with Rattus norvegicus [3] amounted to 0.2 mg/kg.

Consider `O=c1[nH]cnc2nc3ccccc3cc12`, for which the inhibition in vivo at 3 mg/kg in the assay on Rattus norvegicus [4] turned out to be 33%. Besides, in the assay on Rattus norvegicus [5], the inhibition in vivo at 10 mg/kg worked out at 4%.

In the case of `CCOC(=O)c1nc2cc3ccccc3cc2c(=O)[nH]1`, in the assay on Rattus norvegicus [7], the inhibition in vivo at 100 mg/kg is 38%. The inhibition in vivo at 30 mg/kg with Rattus norvegicus [12] came to 27%.

Take `O=c1[nH]c(=O)c2cc3ccccc3nc2[nH]1`: the inhibition in vivo at 3 mg/kg with Rattus norvegicus [4] was 41%.

For the molecule `Cc1nc(O)c2cc3ccccc3cc2n1`, in the assay with Rattus norvegicus [4], the inhibition in vivo at 3 mg/kg was found to be 15%.

For `O=C(O)c1nc2c(Br)cc(Br)cc2c(=O)[nH]1`, in the assay on Rattus norvegicus [13], the inhibition in vivo at 50 mg/kg stood at 0%.

Turning to `CCOC(=O)c1nc2cc(OC)c(OC)cc2c(=O)[nH]1`, in the assay with Rattus norvegicus [11], the inhibition in vivo at 30 mg/kg is 80%. Besides, in the assay with Rattus norvegicus [7], the outcome was inactive.

Turning to `CCOC(=O)c1nc(O)c2cc3ccccc3nc2n1`, the ED50 in the assay on Rattus norvegicus [14] turned out to be 3 mg/kg. The inhibition in vivo at 1 mg/kg came out at 98% with Rattus norvegicus [6] and 12% with Rattus norvegicus [16]. Also, the inhibition entry with Rattus norvegicus [5], in the assay with Rattus norvegicus [18] and in the assay with Cavia porcellus was “inactive” in each case. Also, the inhibition in vivo at 100 mg/kg in the assay on Rattus norvegicus [7] came to 80%. In addition, the inhibition in vivo at 0.1 mg/kg in the assay on Rattus norvegicus [15] was determined as 47%. Besides, in the assay on Rattus norvegicus [17], the inhibition in vivo at 3 mg/kg worked out at 53%. For the same molecule, the inhibition in vivo at 10 mg/kg in the assay on Rattus norvegicus [8] amounted to 75%. In the assay on Rattus norvegicus [9], the inhibition in vivo at 30 mg/kg stood at 72%.

In the case of `Cc1cc2c(cc1C)C(=O)C([N+](=O)[O-])C2=O`, in the assay with Rattus norvegicus [19], the ED50 amounted to 1 mg/kg. In addition, the “fold change (FC)” value with Rattus norvegicus [20] amounted to 25. Besides, the Activity with Homo sapiens [21] stood at 2 mg/kg.

Turning to `O=C([O-])c1cc(=O)c2c(OCC(O)COc3cccc4oc(C(=O)[O-])cc(=O)c34)cccc2o1.[Na+].[Na+]` [CROMOLYN SODIUM], the ED50 in the assay on Rattus norvegicus [14] was found to be 1 mg/kg. Moreover, in the assay on Rattus norvegicus [6], the inhibition in vivo at 1 mg/kg worked out at 55%. Also, the inhibition in vivo at 3 mg/kg in the assay with Rattus norvegicus [4] is 77%. Also, the inhibition in vivo at 10 mg/kg in the assay with Rattus norvegicus [5] was found to be 90%. Further, the inhibition in vivo at 30 mg/kg in the assay on Rattus norvegicus [11] was 99%. Moreover, the result in the assay on Rattus norvegicus [7] was inactive. Also, the inhibition in vivo at 0.1 mg/kg in the assay on Rattus norvegicus [15] stood at 14%.

Take `O=C(O)c1nc2ccc([N+](=O)[O-])cc2c(=O)[nH]1`: the inhibition in vivo at 30 mg/kg with Rattus norvegicus [11] is 67%.

`O=C(O)c1nc2c(C(F)(F)F)cc(Cl)cc2c(=O)[nH]1`: in the assay with Rattus norvegicus [5], the inhibition in vivo at 10 mg/kg was 0%.

Take `O=C(O)c1nc2ccccc2c(=O)[nH]1`: the inhibition in vivo at 10 mg/kg with Rattus norvegicus [5] came out at 52%.
